# Results taken from ChEMBL document CHEMBL4811241, “Revisiting Pyrazolo[3,4-d]pyrimidine Nucleosides as Anti-Trypanosoma cruzi and Antileishmanial Agents” (J Med Chem, 2021).
# Tests used:
# Trypanosoma cruzi = experiment: Antitrypanosomal activity against nifurtimox-sensitive Trypanosoma cruzi Tulahuen CL2 infected in human MRC-5 SV2 cells assessed as inhibition of parasite growth measured after 7 days by spectrophotometric analysis; format: functional, organism-based; conditions: Tulahuen CL2, MRC-5 SV2, 168 h
# [1] = Cytotoxicity against human MRC-5 SV2 cells assessed as reduction in cell growth measured after 3 days by resazurin dye based fluorometric analysis; conditions: time 3 day
# [2] = Selectivity index, ratio of CC50 for human MRC-5 SV2 cells to IC50 for antitrypanosomal activity against nifurtimox-sensitive Trypanosoma cruzi Tulahuen CL2 infected in human MRC-5 SV2 cells; format: toxicity, cell-based; conditions: read-out: Ratio CC50/IC50
# Outline: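 Ratio of MRC-5SV2 CC50 (3-day resazurin assay) to IC50 against T. cruzi amastigotes in MRC-5SV2 cells (7-day CPRG assay).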
# Leishmania infantum = experiment: Antileishmanial activity against amastigote form of Leishmania infantum MHOM/MA(BE)/67 infected in Swiss mouse peritoneal macrophages assessed as reduction in parasite growth treated at 2 hrs post-infection and measured after 5 days by Giemsa staining based microscopic analysis; format: functional, organism-based; conditions: MHOM/MA(BE)/67, Peritoneal macrophage
# Outline: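 Swiss mouse peritoneal macrophages, harvested after 2-day potato-starch stimulation, infected 48 h after plating; compounds added 2 h post-infection.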
# [3] = Cytotoxicity against Swiss mouse peritoneal macrophages assessed as cell detachment, lysis and granulation measured after 5 days by microscopic analysis; format: cell-based, Peritoneal macrophage; conditions: time 5 day
# Outline: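 Scored within the Leishmania macrophage assay over 5 days: detachment, lysis and granulation judged semi-quantitatively by microscopy across at least 500 cells. CC50 derived from % reduction in normal cells versus untreated wells.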
# [4] = Selectivity index, ratio of CC50 for Swiss mouse peritoneal macrophages to IC50 for antileishmanial activity against amastigote form of Leishmania infantum MHOM/MA(BE)/67 infected in Swiss mouse peritoneal macrophages; format: toxicity; conditions: read-out: Ratio CC50/IC50
# Outline: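 Ratio of macrophage CC50 to L. infantum amastigote IC50, both taken from the same 5-day macrophage assay.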
SMILES,IC50 (Trypanosoma cruzi) [µM],CC50 at 72 h [1] [µM],selectivity ratio [2],IC50 (Leishmania infantum) [µM],CC50 at 120 h [3] [µM],selectivity ratio [4]
Nc1ncnc2c1c(C(F)F)nn2[C@@H]1O[C@H](CO)[C@@H](O)[C@H]1O,8.3,2.42,< 1,0.25,0.25,1
C#Cc1nn([C@@H]2O[C@H](CO)[C@@H](O)[C@H]2O)c2ncnc(N)c12,2.78,≥ 46.5,20,10.4,≥ 8,1
Nc1ncnc2c1c(Br)nn2[C@@H]1O[C@H](CO)[C@@H](F)[C@H]1O,1.06,0.23,–,0.08,0.13,1
C=C(C)c1nn([C@@H]2O[C@H](CO)[C@@H](O)[C@H]2O)c2ncnc(N)c12,29.5,0.35,< 1,24.1,32,1
Cc1ccc(-c2nn([C@@H]3O[C@H](CO)[C@@H](O)[C@H]3O)c3ncnc(N)c23)s1,7.1,> 64,> 9,≥ 32,> 64,> 1
Nc1ncnc2c1c(-c1ccc(C(F)(F)F)cc1)nn2[C@@H]1O[C@H](CO)[C@@H](O)[C@H]1O,6.34,> 64,> 10,57,> 64,> 1
O=c1[nH]cnc2c1cnn2[C@@H]1O[C@H](CO)[C@@H](O)[C@H]1O,7.18,> 64,9,6.66,> 64,10
Nc1ncnc2c1c(-c1ccc(Cl)cc1Cl)nn2[C@@H]1O[C@H](CO)[C@@H](O)[C@H]1O,6.06,> 64,> 11,52.8,> 64,> 1
Nc1ncnc2c1c(-c1ccc(Cl)cc1)nn2[C@H]1C[C@H](O)[C@@H](CO)O1,2.49,> 64,> 22,≥ 32.5,≥ 32,1
CNc1nn([C@@H]2O[C@H](CO)[C@@H](O)[C@H]2O)c2ncnc(N)c12,> 64,> 64,–,50.8,> 64,> 1
NC(=O)c1nn([C@@H]2O[C@H](CO)[C@@H](O)[C@H]2O)c2ncnc(N)c12,0.25,0.25,1,8.11,8,1
Nc1ncnc2c1c(N)nn2[C@@H]1O[C@H](CO)[C@@H](O)[C@H]1O,7.64,23,3,6.82,8,1
Nc1ncnc2c1c(-c1ccncc1)nn2[C@@H]1O[C@H](CO)[C@@H](O)[C@H]1O,21.5,> 64,> 3,25.4,> 64,> 3
Cc1ccc(-c2nn([C@@H]3O[C@H](CO)[C@@H](O)[C@H]3O)c3ncnc(N)c23)cc1,1.77,> 64,> 36,> 64,> 64,–
Nc1ncnc2c1c(-c1ccc(Cl)cc1)nn2[C@@H]1O[C@H](CO)C[C@H]1O,1.04,> 64,> 61,> 64,> 64,–
Nc1ncnc2c1c(C(=O)Nc1ccccc1)nn2[C@@H]1O[C@H](CO)[C@@H](O)[C@H]1O,> 64,> 64,–,32.5,32,1

SMILES,IC50 (Trypanosoma cruzi) [µM],CC50 at 72 h [1] [µM],selectivity ratio [2],IC50 (Leishmania infantum) [µM],CC50 at 120 h [3] [µM],selectivity ratio [4]
Nc1ncnc2c1c(/C=C/c1ccccc1)nn2[C@@H]1O[C@H](CO)[C@@H](O)[C@H]1O,16.5,> 64,> 4,50.8,> 64,> 1
Oc1ncnc2[nH]ncc12 [ALLOPURINOL],9.75,> 64,> 7,3.51,> 64,> 18
NCc1nn([C@@H]2O[C@H](CO)[C@@H](O)[C@H]2O)c2ncnc(N)c12,11.1,59.3,5,2,8,4
C=Cc1nn([C@@H]2O[C@H](CO)[C@@H](O)[C@H]2O)c2ncnc(N)c12,> 64,> 64,–,12.7,32,3
Nc1ncnc2c1c(-c1ccc(F)c(Cl)c1)nn2[C@@H]1O[C@H](CO)[C@@H](O)[C@H]1O,4.66,> 64,> 14,> 64,> 64,–
Nc1ncnc2c1c(-c1ccccc1)nn2[C@@H]1O[C@H](CO)[C@@H](O)[C@H]1O,13.1,> 64,> 5,> 64,> 64,–
Nc1ncnc2c1c(-c1ccc(OC(F)(F)F)cc1)nn2[C@@H]1O[C@H](CO)[C@@H](O)[C@H]1O,15.6,> 64,> 4,> 64,> 64,–
Nc1ncnc2c1c(-c1ccc(F)c(F)c1)nn2[C@@H]1O[C@H](CO)[C@@H](O)[C@H]1O,4.24,> 64,> 15,> 64,> 64,–
Nc1ncnc2c1c(-c1ccc([N+](=O)[O-])cc1)nn2[C@@H]1O[C@H](CO)[C@@H](O)[C@H]1O,10.3,> 64,> 6,> 64,> 64,–
Nc1ncnc2c1c(-c1ccc(Cl)c(C(F)(F)F)c1)nn2[C@@H]1O[C@H](CO)[C@@H](O)[C@H]1O,43.8,> 64,> 1,> 64,> 64,–
CCOc1cc(-c2nn([C@@H]3O[C@H](CO)[C@@H](O)[C@H]3O)c3ncnc(N)c23)ccc1Cl,45.3,> 64,> 1,> 64,> 64,–
Cc1cc(-c2nn([C@@H]3O[C@H](CO)[C@@H](O)[C@H]3O)c3ncnc(N)c23)ccc1Cl,0.81,> 64,> 79,> 64,> 64,–
Cn1cc(-c2nn([C@@H]3O[C@H](CO)[C@@H](O)[C@H]3O)c3ncnc(N)c23)cn1,45.3,> 64,> 1,> 64,> 64,–
Nc1ncnc2c1c(Oc1ccccc1)nn2[C@@H]1O[C@H](CO)[C@@H](O)[C@H]1O,> 64,> 64,–,32,> 64,> 2
Nc1ncnc2c1c(-c1ccc(Cl)c(Cl)c1)nn2[C@@H]1O[C@H](CO)[C@@H](O)[C@H]1O,2.82,> 64,> 23,> 64,> 64,–
